The source made the active and inactive calls. No cut-off for these calls is given here. Bounds are passed on as bounds.

T3 sequence (O14842 whole entry): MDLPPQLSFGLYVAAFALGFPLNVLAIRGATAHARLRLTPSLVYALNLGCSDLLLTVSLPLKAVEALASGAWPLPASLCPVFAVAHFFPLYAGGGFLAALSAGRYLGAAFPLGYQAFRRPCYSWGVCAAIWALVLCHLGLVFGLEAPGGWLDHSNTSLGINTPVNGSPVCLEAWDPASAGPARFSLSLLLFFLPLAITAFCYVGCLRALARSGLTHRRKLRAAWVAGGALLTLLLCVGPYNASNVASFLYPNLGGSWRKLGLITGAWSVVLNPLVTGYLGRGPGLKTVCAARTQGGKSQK
Chain of Free fatty acid receptor 1 (Rattus norvegicus) (Q8K3T4 whole entry): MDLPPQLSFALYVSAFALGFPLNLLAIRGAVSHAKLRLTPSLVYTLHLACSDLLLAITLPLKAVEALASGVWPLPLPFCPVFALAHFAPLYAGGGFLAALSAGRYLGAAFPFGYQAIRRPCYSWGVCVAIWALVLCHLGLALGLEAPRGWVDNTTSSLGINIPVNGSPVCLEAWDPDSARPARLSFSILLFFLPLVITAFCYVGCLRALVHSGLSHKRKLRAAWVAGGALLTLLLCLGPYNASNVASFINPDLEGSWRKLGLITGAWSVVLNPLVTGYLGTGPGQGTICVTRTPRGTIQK

The target of one data set is T1, Peroxisome proliferator-activated receptor alpha (Homo sapiens) (UniProt Q07869).
T1 sequence (whole entry): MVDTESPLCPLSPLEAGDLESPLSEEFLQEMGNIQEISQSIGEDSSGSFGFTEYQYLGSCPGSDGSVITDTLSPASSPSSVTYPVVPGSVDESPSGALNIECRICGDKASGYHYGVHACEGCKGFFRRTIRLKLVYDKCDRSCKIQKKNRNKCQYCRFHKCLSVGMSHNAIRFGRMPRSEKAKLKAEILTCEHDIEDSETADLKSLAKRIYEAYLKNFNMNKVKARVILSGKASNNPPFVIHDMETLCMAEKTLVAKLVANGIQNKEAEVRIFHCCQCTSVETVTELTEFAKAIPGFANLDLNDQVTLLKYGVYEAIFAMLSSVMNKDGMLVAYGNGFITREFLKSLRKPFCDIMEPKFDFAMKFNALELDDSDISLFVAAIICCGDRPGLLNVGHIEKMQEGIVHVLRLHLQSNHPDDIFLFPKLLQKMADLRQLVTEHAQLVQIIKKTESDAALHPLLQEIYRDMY
The data set can be described thus: Displacement of [3H]-agonist from human PPARalpha expressed in baculovirus infecetd Sf9 cells system up to 30 uM after 10 hrs in presence of DR2 by scintillation proximity assay.
Conditions: not given
A digest of the protocol: (§1)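 PPAR alpha, delta and gamma binding and functional activity were each tested at concentrations up to 30 µM.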
In general terms: In a radioligand displacement assay an active substance lowers the binding of a labelled ligand.
In the case of `CC#C[C@@H](CC(=O)O)c1ccc(OCc2ccc3nc(-c4c(C)cc(OCCCS(C)(=O)=O)cc4C)nn3c2)cc1`, the result was inactive.

The target of another data set is T2, Peroxisome proliferator-activated receptor delta (Homo sapiens) (UniProt Q03181).
T2 sequence (whole entry): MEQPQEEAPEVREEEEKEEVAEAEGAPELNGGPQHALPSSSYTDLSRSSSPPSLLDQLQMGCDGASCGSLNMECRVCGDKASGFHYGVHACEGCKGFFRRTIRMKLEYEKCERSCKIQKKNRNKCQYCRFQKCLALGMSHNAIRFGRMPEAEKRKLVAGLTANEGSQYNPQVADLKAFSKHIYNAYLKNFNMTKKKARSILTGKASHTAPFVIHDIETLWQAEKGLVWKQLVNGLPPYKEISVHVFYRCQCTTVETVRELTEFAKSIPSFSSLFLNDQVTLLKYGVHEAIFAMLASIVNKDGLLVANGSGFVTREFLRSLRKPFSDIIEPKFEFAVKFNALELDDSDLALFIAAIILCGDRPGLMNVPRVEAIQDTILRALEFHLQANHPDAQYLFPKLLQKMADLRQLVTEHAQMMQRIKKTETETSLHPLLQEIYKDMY
The data set can be described thus: Agonist activity at GAL4-fused human PPARdelta expressed in African green monkey CV1 cells up to 30 uM after 24 hrs by luciferase reporter gene assay. It is filed as cell-based.
Conditions: not given
Put shortly: as §1
(In general: A reporter such as luciferase makes a cellular process visible.)
On to `CC#C[C@@H](CC(=O)O)c1ccc(OCc2ccc3nc(-c4c(C)cc(OCCCS(C)(=O)=O)cc4C)nn3c2)cc1`, for which the result was inactive.

For the next data set, the target named is Free fatty acid receptor 1 (Rattus norvegicus, UniProt Q8K3T4). Put plainly: Agonist activity at rat PK-tagged GPR40 expressed in human U2OS cells assessed as EA-tagged beta-arrestin recruitment after 90 mins in presence of 1 % heat inactivated FBS by beta-galactosidase reporter gene assay. It counts as cell-based.
Chain of Free fatty acid receptor 1 (Rattus norvegicus, UniProt Q8K3T4) (Q8K3T4 whole entry): as the sequence (Q8K3T4 whole entry) above
Conditions: not given
A digest of the protocol: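 β-Arrestin recruitment used rat GPR40 in the presence of 1% FBS. EC50 and % maximal stimulation are reported with SEM and n.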
In general terms: Activated receptors often draw arrestin, which recruitment assays turn into a signal.
As usually defined, the EC50 is the concentration needed to bring the measured effect to its halfway point. For `CC#C[C@@H](CC(=O)O)c1ccc(OCc2ccc3nc(-c4c(C)cc(OCCCS(C)(=O)=O)cc4C)nn3c2)cc1`, the EC50 worked out at 0.095 µM.

The next data set concerns the target T3, Free fatty acid receptor 1 (Homo sapiens, UniProt O14842). The data set can be described thus: Agonist activity at human GPR40 receptor expressed in HEK293 cells assessed as increase in intracellular calcium flux after 2.5 hrs measured over 3 mins by calcium 4 dye-based FLIPR assay. It is filed as functional, cell-based.
Conditions: not given
A digest of the protocol: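 Calcium flux was read by FLIPR in cells carrying recombinant human GPR40. Percent stimulation is relative to the response to 100 µM linoleic acid. EC50 is reported with SEM and n.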
Consider `CC#C[C@@H](CC(=O)O)c1ccc(OCc2ccc3nc(-c4c(C)cc(OCCCS(C)(=O)=O)cc4C)nn3c2)cc1`, for which the EC50 was 0.117 µM.

In a further data set the test system is 3T3-L1. Put plainly: Induction of adipogenesis in mouse 3T3L1 cells.
Conditions: not given
It is filed as functional, cell-based. A digest of the protocol: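 Adipogenesis was assessed in 3T3-L1 cells.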
Regarding `CC#C[C@@H](CC(=O)O)c1ccc(OCc2ccc3nc(-c4c(C)cc(OCCCS(C)(=O)=O)cc4C)nn3c2)cc1`, the outcome was inactive.

Another data set deals with T2, Peroxisome proliferator-activated receptor delta (Homo sapiens). The data set can be described thus: Displacement of [3H]-agonist from human PPARdelta expressed in baculovirus infecetd Sf9 cells system up to 30 uM after 10 hrs in presence of DR2 by scintillation proximity assay.
Conditions: not given
A digest of the protocol: as §1
For the molecule `CC#C[C@@H](CC(=O)O)c1ccc(OCc2ccc3nc(-c4c(C)cc(OCCCS(C)(=O)=O)cc4C)nn3c2)cc1`, the result was inactive.

The next data set deals with T3, Free fatty acid receptor 1. The data set can be described thus: Competitive displacement of [3H]-TAK-875 from full length human recombinant GPR40 expressed in HEK293 cell membranes after 2 hrs by scintillation counting.
Conditions: not given
A digest of the protocol:
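Binding was measured as competitive inhibition of [3H]-TAK875 (fasiglifam) binding to membranes from cells overexpressing recombinant human GPR40. Ki is reported with SEM and n.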
A word on the Ki: it is a measure of affinity in units of concentration, obtained from inhibition or displacement. `CC#C[C@@H](CC(=O)O)c1ccc(OCc2ccc3nc(-c4c(C)cc(OCCCS(C)(=O)=O)cc4C)nn3c2)cc1`: the Ki was determined as 0.063 µM.

System in another data set: not listed separately
The data set can be described thus: Protein binding in plasma (unknown origin) by equilibrium dialysis assay. It is filed as ADME, cell-free. Conditions: read-out: PPB.
For the molecule `CC#C[C@@H](CC(=O)O)c1ccc(OCc2ccc3nc(-c4c(C)cc(OCCCS(C)(=O)=O)cc4C)nn3c2)cc1`, the fraction unbound was less than 0.01.

The target in another data set is T3, Free fatty acid receptor 1. Put plainly: Agonist activity at human PK-tagged GPR40 expressed in HEK293 cells assessed as EA-tagged beta-arrestin recruitment after 90 mins in presence of 1 % heat inactivated FBS by beta-galactosidase reporter gene assay. It is filed as cell-based.
Conditions: not given
For the molecule `CC#C[C@@H](CC(=O)O)c1ccc(OCc2ccc3nc(-c4c(C)cc(OCCCS(C)(=O)=O)cc4C)nn3c2)cc1`, the EC50 is 1.49 µM.

The target of a further data set is T1, Peroxisome proliferator-activated receptor alpha (Homo sapiens). The data set can be described thus: Agonist activity at GAL4-fused human PPARalpha expressed in African green monkey CV1 cells up to 30 uM after 24 hrs by luciferase reporter gene assay. It is filed as cell-based.
Conditions: not given
A digest of the protocol: as §1
Regarding `CC#C[C@@H](CC(=O)O)c1ccc(OCc2ccc3nc(-c4c(C)cc(OCCCS(C)(=O)=O)cc4C)nn3c2)cc1`, the result was inactive.

The next data set concerns the target Free fatty acid receptor 1 (Rattus norvegicus) (UniProt Q8K3T4). Put plainly: Agonist activity at rat PK-tagged GPR40 expressed in human U2OS cells assessed as EA-tagged beta-arrestin recruitment after 90 mins in presence of 1 % heat inactivated FBS by beta-galactosidase reporter gene assay relative to untreated control. It counts as cell-based.
Conditions: not given
For `CC#C[C@@H](CC(=O)O)c1ccc(OCc2ccc3nc(-c4c(C)cc(OCCCS(C)(=O)=O)cc4C)nn3c2)cc1`, the %max stood at 140%.

The target of another data set is T4, Peroxisome proliferator-activated receptor gamma (Homo sapiens) (UniProt P37231).
T4 sequence (whole entry): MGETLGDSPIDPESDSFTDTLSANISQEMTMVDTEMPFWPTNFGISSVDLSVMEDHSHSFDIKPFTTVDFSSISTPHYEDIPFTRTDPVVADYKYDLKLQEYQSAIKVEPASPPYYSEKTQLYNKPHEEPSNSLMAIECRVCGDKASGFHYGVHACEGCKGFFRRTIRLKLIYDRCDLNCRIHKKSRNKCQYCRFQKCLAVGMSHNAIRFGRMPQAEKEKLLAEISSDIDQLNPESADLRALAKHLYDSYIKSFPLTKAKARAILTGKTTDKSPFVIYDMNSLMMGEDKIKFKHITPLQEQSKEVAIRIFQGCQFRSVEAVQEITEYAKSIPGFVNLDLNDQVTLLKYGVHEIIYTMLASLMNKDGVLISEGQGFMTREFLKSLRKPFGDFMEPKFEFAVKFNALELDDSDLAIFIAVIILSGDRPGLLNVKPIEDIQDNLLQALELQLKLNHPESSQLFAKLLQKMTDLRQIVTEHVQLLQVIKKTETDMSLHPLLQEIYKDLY
Put plainly: Agonist activity at […] human PPARgamma expressed in African green monkey CV1 cells up to 30 uM after 24 hrs by luciferase reporter gene assay. It is filed as cell-based.
Conditions: not given
A digest of the protocol: as §1
Take `CC#C[C@@H](CC(=O)O)c1ccc(OCc2ccc3nc(-c4c(C)cc(OCCCS(C)(=O)=O)cc4C)nn3c2)cc1`: the outcome was inactive.

The next data set deals with T4, Peroxisome proliferator-activated receptor gamma (Homo sapiens). The data set can be described thus: Displacement of [3H]-agonist from human PPARgamma expressed in baculovirus infecetd Sf9 cells system up to 30 uM after 10 hrs in presence of DR2 by scintillation proximity assay.
Conditions: not given
Put shortly: as §1
With `CC#C[C@@H](CC(=O)O)c1ccc(OCc2ccc3nc(-c4c(C)cc(OCCCS(C)(=O)=O)cc4C)nn3c2)cc1`, the outcome was inactive.

The next data set has as its target T3, Free fatty acid receptor 1. Put plainly: Agonist activity at human GPR40 receptor expressed in HEK293 cells assessed as increase in intracellular calcium flux after 2.5 hrs measured over 3 mins in presence of 0.1% serum albumin by calcium 4 dye-based FLIPR assay. It is filed as functional, cell-based.
Conditions: not given
As for `CC#C[C@@H](CC(=O)O)c1ccc(OCc2ccc3nc(-c4c(C)cc(OCCCS(C)(=O)=O)cc4C)nn3c2)cc1`, the outcome was Active.

The target in the next data set is T3, Free fatty acid receptor 1. The data set can be described thus: Agonist activity at human PK-tagged GPR40 expressed in HEK293 cells assessed as EA-tagged beta-arrestin recruitment after 90 mins in presence of 1 % heat inactivated FBS by beta-galactosidase reporter gene assay relative to untreated control. It counts as cell-based.
Conditions: not given
In the case of `CC#C[C@@H](CC(=O)O)c1ccc(OCc2ccc3nc(-c4c(C)cc(OCCCS(C)(=O)=O)cc4C)nn3c2)cc1`, the %max turned out to be 114%.

A further data set has as its target T3, Free fatty acid receptor 1. The data set can be described thus: Agonist activity at human GPR40 receptor expressed in HEK293 cells assessed as increase in intracellular calcium flux after 2.5 hrs measured over 3 mins by calcium 4 dye-based FLIPR assay relative to linoleic acid. It counts as functional, cell-based. Also noted: Activity: concentration or dose not given beside the values.
Conditions: not given
Put shortly:
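Human GPR40 calcium flux was read on FLIPR. Percent stimulation is expressed against the response to 100 uM linoleic acid.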
With `CC#C[C@@H](CC(=O)O)c1ccc(OCc2ccc3nc(-c4c(C)cc(OCCCS(C)(=O)=O)cc4C)nn3c2)cc1`, the Activity is 71%.

The values above are taken from ChEMBL document CHEMBL4024777, “Discovery of LY3104607: A Potent and Selective G Protein-Coupled Receptor 40 (GPR40) Agonist with Optimized Pharmacokinetic Properties to Support Once Daily Oral Treatment in Patients with Type 2 Diabetes Mellitus” (J Med Chem, 2018).
